ChEMBL document CHEMBL1157663, “Acyclic nucleoside phosphonates with 5-azacytosine base moiety substituted in C-6 position” (Bioorg Med Chem, 2010)
In brackets after ≈: the same amount, converted by molar mass. Activity calls are given as the source filed them. The rule behind the calls is not given here.

Legend:
[1] = Cytotoxicity against african green monkey Vero cells; type: cell-based; details: chlorocebus sabaeus
[2] = test system: HEL; assay: Cytostatic activity against HEL cells; type: ADME, cell-based; details: human
[3] = test system: CCRF-CEM; assay: Cytostatic activity against human CEM cells; type: cell-based
[4] = test system: Vero; assay: Cytostatic activity against african green monkey Vero cells; type: ADME, cell-based; details: chlorocebus sabaeus
[5] = test system: Human alphaherpesvirus 1; assay: Antiviral activity against Herpes simplex virus 1 infected in HEL cells; type: functional, organism-based
Outline: (§1)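 DNA-virus assay run in human embryonic lung (HEL) cell cultures.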

[6] = test system: Human alphaherpesvirus 2; assay: Antiviral activity against Herpes simplex virus 2 infected in HEL cells; type: functional, organism-based; outline: as §1
[7] = test system: Vaccinia virus; assay: Ratio of compound EC50 to HPMP-5-azaC EC50 for Vaccinia virus infected in HEL cells; type: functional, Orthopoxvirus vaccinia
[8] = test system: Cowpox virus; assay: Ratio of compound EC50 to HPMP-5-azaC EC50 for Cowpox virus infected in HEL cells; type: functional
[9] = test system: Human immunodeficiency virus 1; assay: Antiviral activity against HIV1 infected in human CEM cells; type: functional, organism-based; details: CCRF-CEM
Outline: (§2)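 Retroviral assay (HIV-1, HIV-2) run in human T-lymphocyte CEM cells.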

[10] = test system: Human immunodeficiency virus 2; assay: Antiviral activity against HIV2 infected in human CEM cells; type: functional, organism-based; details: CCRF-CEM; outline: as §2
[11] = Cytotoxicity against HEL cells; type: cell-based; details: human
[12] = Cytotoxicity against human CEM cells; type: cell-based; details: CEM (CCRF-CEM) cells
[13] = test system: Sindbis virus; assay: Antiviral activity against Sindbis virus infected in african green monkey Vero cells at 20 ug/ml; type: functional, organism-based
[14] = test system: Human alphaherpesvirus 3; assay: Antiviral activity against Varicella zoster virus infected in HEL cells; type: functional, organism-based; details: Human alphaherpesvirus 3, HEL; outline: as §1
[15] = test system: Human betaherpesvirus 5; assay: Antiviral activity against Human cytomegalovirus infected in HEL cells; type: functional, organism-based; details: Human betaherpesvirus 5, HEL; outline: as §1
[16] = test system: Human betaherpesvirus 6; assay: Antiviral activity against Human herpesvirus 6; type: functional, organism-based

## Nc1nc(-c2ccccc2)n(C[C@@H](CO)OCP(=O)(O)O)c(=O)n1
[1]
  CC50: > 100 mg/L
[2]
  Activity: Non-toxic
[3]
  Activity: Non-toxic
[4]
  Activity: Non-toxic
[5]
  Activity: inactive
[6]
  Activity: inactive
[7]
  Ratio EC50: 50
[8]
  Ratio EC50: 50
[9]
  Activity: inactive
[10]
  Activity: inactive
[11]
  CC50: > 100 mg/L
[12]
  CC50: > 100 mg/L

## CCCc1nc(N)nc(=O)n1C[C@@H](CO)OCP(=O)(O)O
[1]
  CC50: > 100 mg/L
[2]
  Activity: Non-toxic
[3]
  Activity: Non-toxic
[4]
  Activity: Non-toxic
[5]
  Activity: inactive
[6]
  Activity: inactive
[7]
  Ratio EC50: 50
[8]
  Ratio EC50: 50
[9]
  Activity: inactive
[10]
  Activity: inactive
[11]
  CC50: > 100 mg/L
[12]
  CC50: > 100 mg/L

## Cc1nc(N)n(C[C@@H](CO)OCP(=O)(O)O)c(=O)n1
[1]
  CC50: > 100 mg/L
[2]
  Activity: Non-toxic
[3]
  Activity: Non-toxic
[4]
  Activity: Non-toxic
[5]
  Activity: inactive
[6]
  Activity: inactive
[9]
  Activity: inactive
[10]
  Activity: inactive
[13]
  Activity: inactive
[11]
  CC50: > 100 mg/L
[12]
  CC50: > 100 mg/L

## CCc1nc(N)nc(=O)n1C[C@@H](CO)OCP(=O)(O)O
[1]
  CC50: > 100 mg/L
[2]
  Activity: Non-toxic
[3]
  Activity: Non-toxic
[4]
  Activity: Non-toxic
[5]
  Activity: inactive
[6]
  Activity: inactive
[7]
  Ratio EC50: 50
[8]
  Ratio EC50: 50
[9]
  Activity: inactive
[10]
  Activity: inactive
[11]
  CC50: > 100 mg/L
[12]
  CC50: > 100 mg/L

## Cc1nc(N)n(C[C@@H](CO)OCP(=O)(O)OC(C)C)c(=O)n1
[1]
  CC50: > 100 mg/L
[2]
  Activity: Non-toxic
[3]
  Activity: Non-toxic
[4]
  Activity: Non-toxic
[5]
  Activity: inactive
[6]
  Activity: inactive
[9]
  Activity: inactive
[10]
  Activity: inactive
[13]
  Activity: Active
[11]
  CC50: > 100 mg/L
[12]
  CC50: > 100 mg/L

## Cc1nc(N)nc(=O)n1C[C@@H](CO)OCP(=O)(O)O
[1]
  CC50: > 100 mg/L
[2]
  Activity: Non-toxic
[3]
  Activity: Non-toxic
[4]
  Activity: Non-toxic
[5]
  Activity: inactive
[6]
  Activity: inactive
[7]
  Ratio EC50: 50
[8]
  Ratio EC50: 50
[9]
  Activity: inactive
[10]
  Activity: inactive
[11]
  CC50: > 100 mg/L
[12]
  CC50: > 100 mg/L

## CCCCCCCCCCCCCCCCOCCOP1(=O)CO[C@@H](Cn2cnc(N)nc2=O)CO1 (stereo not given in full)
[1]
  CC50: > 100 mg/L
[2]
  Activity: Non-toxic
[3]
  Activity: Non-toxic
[4]
  Activity: Non-toxic
[5]; Human alphaherpesvirus 1, HEL
  EC50: 0.003 mg/L (≈ 0.00565 µM)
[6]; Human alphaherpesvirus 2, HEL
  EC50: 0.003 mg/L (≈ 0.00565 µM)
[14]
  EC50: ≤ 0.0008 mg/L
[15]
  EC50: ≤ 0.00014 mg/L
[16]
  EC50: 0.008 mg/L (≈ 0.0151 µM)
[9]
  Activity: inactive
[10]
  Activity: inactive
[11]
  CC50: > 100 mg/L
[12]
  CC50: > 100 mg/L

## CCCCc1nc(N)nc(=O)n1C[C@@H](CO)OCP(=O)(O)O
[1]
  CC50: > 100 mg/L
[2]
  Activity: Non-toxic
[3]
  Activity: Non-toxic
[4]
  Activity: Non-toxic
[5]
  Activity: inactive
[6]
  Activity: inactive
[7]
  Ratio EC50: 50
[8]
  Ratio EC50: 50
[9]
  Activity: inactive
[10]
  Activity: inactive
[11]
  CC50: > 100 mg/L
[12]
  CC50: > 100 mg/L

## Nc1ncnc(=O)n1C[C@@H](CO)OCP(=O)(O)O
[1]
  CC50: > 100 mg/L
[2]
  Activity: Non-toxic
[3]
  Activity: Non-toxic
[4]
  Activity: Non-toxic
[5]
  Activity: inactive
[6]
  Activity: inactive
[9]
  Activity: inactive
[10]
  Activity: inactive
[11]
  CC50: > 100 mg/L
[12]
  CC50: > 100 mg/L
